Assay results reported in ChEMBL document CHEMBL4177770, “Discovery of MK-6169, a Potent Pan-Genotype Hepatitis C Virus NS5A Inhibitor with Optimized Activity against Common Resistance-Associated Substitutions” (J Med Chem, 2018).
Substitutions are numbered along the chain they refer to.

Columns and labels:
[1] = biological target: Genome polyprotein (Hepatitis C virus genotype 1b (isolate Con1) (HCV)) (UniProt Q9WMX2); test: Inhibition of NS5A in HCV genotype 1b Con1 infected in HB1 replicon cells assessed as decrease in viral replication by TaqMan-based assay; assay type: cell-based
[2] = biological target: Genome polyprotein (Hepatitis C virus genotype 3a (isolate NZL1) (HCV)) (UniProt Q81258); test: Inhibition of NS5A in HCV genotype 3a NZL1 infected in HB1 replicon cells assessed as decrease in viral replication by TaqMan-based assay; assay type: cell-based
[3] = MRT in Wistar Han rat at 100 mg/kg, po by LC/MS method; assay type: ADME, organism-based; details: in vivo
Summary of the method: (§1)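 Single rising oral dose study in fed male Wistar Han rats, dosed PO in 10% TWEEN at the indicated doses. Plasma was obtained by centrifuging the blood, and compound levels were determined by LC/MS.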

[4] = Tmax in Wistar Han rat at 100 mg/kg, po by LC/MS method; assay type: ADME, organism-based; details: in vivo; summary of the method: as §1
[5] = biological target: T1, Nonstructural protein 5A (Hepatitis C virus) (UniProt Q5L478); test: Inhibition of NS5A in HCV genotype 1a infected in HuH7 replicon cells assessed as decrease in viral replication after 3 days by RT-PCR method; assay type: cell-based; details: Hepatitis C virus subtype 1a
T1 sequence (whole entry): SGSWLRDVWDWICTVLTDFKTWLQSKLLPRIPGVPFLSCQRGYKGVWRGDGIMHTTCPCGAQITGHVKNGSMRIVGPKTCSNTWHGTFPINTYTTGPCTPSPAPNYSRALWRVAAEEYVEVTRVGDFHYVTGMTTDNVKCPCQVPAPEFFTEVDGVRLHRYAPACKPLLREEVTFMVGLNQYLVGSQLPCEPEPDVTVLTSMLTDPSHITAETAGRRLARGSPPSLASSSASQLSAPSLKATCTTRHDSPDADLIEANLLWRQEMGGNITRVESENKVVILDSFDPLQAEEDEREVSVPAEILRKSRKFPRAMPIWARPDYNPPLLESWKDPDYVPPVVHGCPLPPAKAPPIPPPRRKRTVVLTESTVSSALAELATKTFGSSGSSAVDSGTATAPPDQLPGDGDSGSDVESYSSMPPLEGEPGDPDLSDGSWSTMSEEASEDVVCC

[6] = Cmax in Wistar Han rat at 10 mg/kg, po by LC/MS method; assay type: ADME, organism-based; parameters: dose 10 mg/kg, route oral; details: in vivo
Summary of the method: (§2)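 Male Wistar Han rats, two per dosing group, dosed orally at 10 mg/kg in 10% TWEEN. Plasma was separated from collected blood by centrifugation and analysed by LC/MS.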

[7] = Tmax in Wistar Han rat at 300 mg/kg, po by LC/MS method; assay type: ADME, organism-based; details: in vivo; summary of the method: as §1
[8] = biological target: T1, Nonstructural protein 5A (Hepatitis C virus); test: Inhibition of NS5A L31M mutant in HCV genotype 2b infected in HuH7 replicon cells assessed as decrease in viral replication after 3 days by RT-PCR method; assay type: cell-based; details: Hepatitis C virus subtype 2b
[9] = system: T2, Nonstructural protein 5A (Hepatitis C virus), Q5L478 [Y93H]; test: Inhibition of NS5A Y93H mutant in HCV genotype 1a infected in HuH7 replicon cells assessed as decrease in viral replication after 3 days by RT-PCR method; assay type: cell-based; details: Hepatitis C virus subtype 1a
T2 sequence (whole entry): T1 sequence (whole entry) with Y93H

[10] = AUC in Wistar Han rat at 300 mg/kg, po by LC/MS method; assay type: ADME, organism-based; details: in vivo; summary of the method: as §1
[11] = Drug level in Beagle dog at 5 mg/kg, po measured at 24 hrs by LC/MS method; assay type: ADME, organism-based, Canis lupus familiaris; details: in vivo, read-out: Drug uptake
Summary of the method: (§3)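 Beagle dogs, two animals per dosing group. Oral dose was given in 10% TWEEN. Blood was collected and spun to plasma, and plasma compound levels were measured by LC/MS.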

[12] = AUC in Beagle dog at 5 mg/kg, po by LC/MS method; assay type: ADME, organism-based, Canis lupus familiaris; details: in vivo; summary of the method: as §3
[13] = MRT in Wistar Han rat at 300 mg/kg, po by LC/MS method; assay type: ADME, organism-based; details: in vivo; summary of the method: as §1
[14] = biological target: T1, Nonstructural protein 5A (Hepatitis C virus); test: Inhibition of NS5A L31V mutant in HCV genotype 1a infected in HuH7 replicon cells assessed as decrease in viral replication after 3 days by RT-PCR method; assay type: cell-based; details: Hepatitis C virus subtype 1a
[15] = biological target: T1, Nonstructural protein 5A (Hepatitis C virus); test: Inhibition of NS5A in HCV genotype 4a infected in HuH7 replicon cells assessed as decrease in viral replication after 3 days by RT-PCR method; assay type: cell-based; details: Hepatitis C virus subtype 4a
[16] = AUC in Wistar Han rat at 100 mg/kg, po by LC/MS method; assay type: ADME, organism-based; details: in vivo; summary of the method: as §1
[17] = MRT in Wistar Han rat at 10 mg/kg, po by LC/MS method; assay type: ADME, organism-based; details: in vivo; summary of the method: as §2
[18] = Half life in Wistar Han rat at 2 mg/kg, iv by LC/MS method; assay type: ADME, organism-based; details: in vivo
Summary of the method: (§4)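 Male Wistar Han rats, two per group, dosed IV at 2 mg/kg in 60% PEG200. Plasma was obtained by centrifuging the blood, and compound concentrations were measured by LC/MS.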

[19] = Cmax in Wistar Han rat at 300 mg/kg, po by LC/MS method; assay type: ADME, organism-based; parameters: dose 300 mg/kg, route oral; details: in vivo; summary of the method: as §1
[20] = Cmax in Wistar Han rat at 100 mg/kg, po by LC/MS method; assay type: ADME, organism-based; parameters: dose 100 mg/kg, route oral; details: in vivo; summary of the method: as §1
[21] = Drug level in Wistar Han rat at 300 mg/kg, po measured at 24 hrs by LC/MS method; assay type: ADME, organism-based; details: in vivo, read-out: Drug uptake; summary of the method: as §1
[22] = Tmax in Wistar Han rat at 10 mg/kg, po by LC/MS method; assay type: ADME, organism-based; details: in vivo; summary of the method: as §2
[23] = Drug level in Wistar Han rat at 10 mg/kg, po measured at 24 hrs by LC/MS method; assay type: ADME, organism-based; details: in vivo, read-out: Drug uptake; summary of the method: as §2
[24] = biological target: T1, Nonstructural protein 5A (Hepatitis C virus); test: Inhibition of NS5A in HCV genotype 1b infected in HuH7 replicon cells assessed as decrease in viral replication after 3 days by RT-PCR method; assay type: cell-based; details: Hepatitis C virus subtype 1b
[25] = Clearance in Wistar Han rat at 2 mg/kg, iv by LC/MS method; assay type: ADME, organism-based; details: in vivo; summary of the method: as §4
[26] = Clearance in Beagle dog at 1 mg/kg, iv by LC/MS method; assay type: ADME, organism-based, Canis lupus familiaris; details: in vivo
Summary of the method: (§5)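 Beagle dogs, two animals per group, dosed IV at 1 mg/kg in 60% PEG200. Plasma was prepared from collected blood by centrifugation, and compound was quantified by LC/MS.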

[27] = Drug level in Wistar Han rat at 100 mg/kg, po measured at 24 hrs by LC/MS method; assay type: ADME, organism-based; details: in vivo, read-out: Drug uptake; summary of the method: as §1
[28] = Oral bioavailability in Beagle dog at 5 mg/kg by LC/MS method; assay type: ADME, organism-based, Canis lupus familiaris; details: in vivo; summary of the method: as §3
[29] = biological target: T1, Nonstructural protein 5A (Hepatitis C virus); test: Inhibition of NS5A in HCV genotype 3a infected in HuH7 replicon cells assessed as decrease in viral replication after 3 days by RT-PCR method; assay type: cell-based; details: Hepatitis C virus subtype 3a
[30] = Oral bioavailability in Wistar Han rat at 10 mg/kg by LC/MS method; assay type: ADME, organism-based; details: in vivo; summary of the method: as §2
[31] = AUC in Wistar Han rat at 10 mg/kg, po by LC/MS method; assay type: ADME, organism-based; details: in vivo; summary of the method: as §2
[32] = Half life in Beagle dog at 1 mg/kg, iv by LC/MS method; assay type: ADME, organism-based, Canis lupus familiaris; details: in vivo; summary of the method: as §5
[33] = Cmax in Beagle dog at 5 mg/kg, po by LC/MS method; assay type: ADME, organism-based, Canis lupus familiaris; parameters: dose 5 mg/kg, route oral; details: in vivo; summary of the method: as §3
[34] = Resistance ratio of EC90 for NS5A L31M mutant in HCV genotype 2b infected in HuH7 replicon cells to EC90 for NS5A in HCV genotype 1a infected in HuH7 replicon cells; assay type: cell-based
[35] = Resistance ratio of EC90 for NS5A in HCV genotype 1b infected in HuH7 replicon cells to EC90 for NS5A in HCV genotype 1a infected in HuH7 replicon cells; assay type: cell-based
[36] = system: Hepatitis C virus subtype 1a; test: Resistance ratio of EC90 for NS5A Y93H mutant in HCV genotype 1a infected in HuH7 replicon cells to EC90 for NS5A in HCV genotype 1a infected in HuH7 replicon cells; assay type: cell-based
[37] = system: Hepatitis C virus subtype 1a; test: Resistance ratio of EC90 for NS5A L31V mutant in HCV genotype 1a infected in HuH7 replicon cells to EC90 for NS5A in HCV genotype 1a infected in HuH7 replicon cells; assay type: cell-based
[38] = Resistance ratio of EC90 for NS5A in HCV genotype 4a infected in HuH7 replicon cells to EC90 for NS5A in HCV genotype 1a infected in HuH7 replicon cells; assay type: cell-based
[39] = Resistance ratio of EC90 for NS5A in HCV genotype 3a infected in HuH7 replicon cells to EC90 for NS5A in HCV genotype 1a infected in HuH7 replicon cells; assay type: cell-based

Sequence of Genome polyprotein (Hepatitis C virus genotype 3a (isolate NZL1) (HCV)) (Q81258 whole entry): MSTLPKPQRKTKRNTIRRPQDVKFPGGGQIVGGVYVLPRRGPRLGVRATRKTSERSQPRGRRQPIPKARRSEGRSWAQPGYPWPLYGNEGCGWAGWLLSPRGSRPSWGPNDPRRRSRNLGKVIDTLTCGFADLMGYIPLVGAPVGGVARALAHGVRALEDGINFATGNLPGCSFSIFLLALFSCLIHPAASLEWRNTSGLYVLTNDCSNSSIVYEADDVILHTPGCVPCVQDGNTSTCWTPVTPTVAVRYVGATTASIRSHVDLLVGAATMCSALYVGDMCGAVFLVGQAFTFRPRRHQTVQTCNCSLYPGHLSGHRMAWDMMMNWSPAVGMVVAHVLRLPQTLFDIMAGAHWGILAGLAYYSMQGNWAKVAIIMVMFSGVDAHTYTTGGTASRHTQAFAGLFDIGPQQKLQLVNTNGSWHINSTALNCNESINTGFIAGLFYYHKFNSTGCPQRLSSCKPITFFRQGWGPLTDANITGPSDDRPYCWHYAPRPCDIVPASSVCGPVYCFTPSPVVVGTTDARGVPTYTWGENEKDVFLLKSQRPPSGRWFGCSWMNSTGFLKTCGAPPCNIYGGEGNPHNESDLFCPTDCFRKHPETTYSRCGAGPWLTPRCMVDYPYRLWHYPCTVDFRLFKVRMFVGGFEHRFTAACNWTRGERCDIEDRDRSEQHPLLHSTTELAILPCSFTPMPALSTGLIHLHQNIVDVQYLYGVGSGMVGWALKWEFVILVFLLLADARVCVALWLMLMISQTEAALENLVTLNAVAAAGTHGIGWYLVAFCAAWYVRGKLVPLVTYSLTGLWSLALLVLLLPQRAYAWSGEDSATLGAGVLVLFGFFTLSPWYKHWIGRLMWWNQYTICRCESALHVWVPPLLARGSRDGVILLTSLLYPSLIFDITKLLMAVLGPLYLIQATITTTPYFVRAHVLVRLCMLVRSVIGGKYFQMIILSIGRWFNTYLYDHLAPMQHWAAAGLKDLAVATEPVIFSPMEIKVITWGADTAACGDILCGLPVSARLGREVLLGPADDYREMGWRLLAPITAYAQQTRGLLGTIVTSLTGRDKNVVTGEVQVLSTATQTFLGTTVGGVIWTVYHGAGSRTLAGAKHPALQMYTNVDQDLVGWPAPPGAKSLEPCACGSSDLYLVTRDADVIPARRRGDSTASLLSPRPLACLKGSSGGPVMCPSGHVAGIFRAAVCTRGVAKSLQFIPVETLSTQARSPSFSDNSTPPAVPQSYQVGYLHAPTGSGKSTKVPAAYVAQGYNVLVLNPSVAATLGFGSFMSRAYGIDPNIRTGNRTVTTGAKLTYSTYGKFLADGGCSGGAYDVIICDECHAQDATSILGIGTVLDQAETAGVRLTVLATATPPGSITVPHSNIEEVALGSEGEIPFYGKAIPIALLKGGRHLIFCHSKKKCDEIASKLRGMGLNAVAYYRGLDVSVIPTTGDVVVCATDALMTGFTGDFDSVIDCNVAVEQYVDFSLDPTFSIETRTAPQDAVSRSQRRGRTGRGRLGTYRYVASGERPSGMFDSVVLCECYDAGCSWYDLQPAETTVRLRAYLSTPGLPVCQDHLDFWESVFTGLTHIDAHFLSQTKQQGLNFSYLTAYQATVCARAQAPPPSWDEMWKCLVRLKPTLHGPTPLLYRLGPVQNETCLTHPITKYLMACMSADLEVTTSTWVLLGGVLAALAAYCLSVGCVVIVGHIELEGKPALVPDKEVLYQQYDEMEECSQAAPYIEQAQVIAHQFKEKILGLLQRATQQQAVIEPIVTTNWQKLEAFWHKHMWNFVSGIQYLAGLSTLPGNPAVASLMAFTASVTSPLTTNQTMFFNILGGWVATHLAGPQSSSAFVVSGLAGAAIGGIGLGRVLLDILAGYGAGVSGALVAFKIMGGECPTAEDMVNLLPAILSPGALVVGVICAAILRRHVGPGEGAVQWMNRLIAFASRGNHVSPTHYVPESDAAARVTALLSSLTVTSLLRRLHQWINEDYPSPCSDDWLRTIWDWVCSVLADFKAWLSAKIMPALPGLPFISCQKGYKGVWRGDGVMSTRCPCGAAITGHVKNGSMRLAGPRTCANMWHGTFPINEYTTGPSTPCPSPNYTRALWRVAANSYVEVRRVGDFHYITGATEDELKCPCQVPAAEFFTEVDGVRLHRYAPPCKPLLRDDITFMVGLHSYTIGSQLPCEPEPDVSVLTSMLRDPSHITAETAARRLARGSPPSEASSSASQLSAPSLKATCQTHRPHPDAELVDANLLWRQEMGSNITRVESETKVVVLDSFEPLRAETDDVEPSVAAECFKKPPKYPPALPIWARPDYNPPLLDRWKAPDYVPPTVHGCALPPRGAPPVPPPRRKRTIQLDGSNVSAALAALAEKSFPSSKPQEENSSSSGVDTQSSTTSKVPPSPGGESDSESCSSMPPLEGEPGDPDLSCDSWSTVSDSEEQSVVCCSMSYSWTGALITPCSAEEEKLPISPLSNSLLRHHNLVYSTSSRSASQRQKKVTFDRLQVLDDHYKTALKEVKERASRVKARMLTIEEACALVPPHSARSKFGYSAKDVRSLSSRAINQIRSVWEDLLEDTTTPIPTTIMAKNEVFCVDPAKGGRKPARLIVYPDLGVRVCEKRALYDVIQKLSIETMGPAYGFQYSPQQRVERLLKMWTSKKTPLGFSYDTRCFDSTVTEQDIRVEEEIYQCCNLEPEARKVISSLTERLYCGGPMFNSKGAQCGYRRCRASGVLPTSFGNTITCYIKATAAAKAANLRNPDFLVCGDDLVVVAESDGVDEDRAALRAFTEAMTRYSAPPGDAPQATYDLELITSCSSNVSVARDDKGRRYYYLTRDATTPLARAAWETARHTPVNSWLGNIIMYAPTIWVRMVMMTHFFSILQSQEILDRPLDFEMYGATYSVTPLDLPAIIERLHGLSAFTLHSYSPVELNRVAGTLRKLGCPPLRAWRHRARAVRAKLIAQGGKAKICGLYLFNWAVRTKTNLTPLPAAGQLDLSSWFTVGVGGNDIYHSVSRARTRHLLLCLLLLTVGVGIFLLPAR

Compound | MRT [3] [h] | Tmax [4] [h] | EC90 [5] [pM] | Cmax [6] [nM] | Tmax [7] [h] | EC90 [8] [nM] | EC90 [9] [nM] | AUC [10] [µM·h] | concentration at 24 h [11] [nM] | AUC [12] [µM·h] | MRT [13] [h] | EC90 [14] [pM] | EC90 [15] [pM] | AUC [16] [µM·h] | MRT [17] [h] | half-life [18] [min] | Cmax [19] [nM] | Cmax [20] [nM] | concentration at 24 h [21] [nM] | Tmax [22] [h] | further results
COC(=O)N[C@H](C(=O)N1CCC[C@H]1c1nc(-c2ccc3c(c2)O[C@@H](c2ccccc2)n2c-3cc3cc(-c4c[nH]c([C@@H]5CCCN5C(=O)[C@@H](NC(=O)OC)C(C)C)n4)ccc32)c[nH]1)C(C)C | – | – | – | – | – | – | – | – | – | – | – | – | – | – | – | – | – | – | – | – | EC90 [1]: 6 pM; EC90 [2]: 0.12 nM
COC(=O)N[C@H](C(=O)N1CCC[C@H]1c1ncc(-c2cc(F)c3c(c2)O[C@@H](c2ccc(C4CC4)s2)n2c-3cc3cc(-c4cnc([C@@H]5CCCN5C(=O)[C@@H](NC(=O)OC)C5C[C@@H](C)O[C@H](C)C5)[nH]4)ccc32)[nH]1)C(C)C (stereo not given in full) | 7.6 | 3 | 4 | 50 to 119 | 7 | 0.012 | 0.015 | 5.58 | 87 | 5.05 | 9.3 | 4 | 7 | 2.07 | 6 | 216 | 510 | 240 | 29 | 3 | concentration at 24 h [23]: 1 to 4 nM; EC90 [24]: 4 pM; clearance [25]: 11 mL/min/kg; clearance [26]: 2.6 mL/min/kg; concentration at 24 h [27]: 9 nM; bioavailability [28]: 18.7%; EC90 [29]: 7 pM; bioavailability [30]: 6.3%; AUC [31]: 0.31 to 0.93 µM·h; half-life [32]: 678 min; Cmax [33]: 640 nM
COC(=O)N[C@H](C(=O)N1CCC[C@H]1c1ncc(-c2cc(F)c3c(c2)O[C@@H](c2ccc(C4CC4)s2)n2c-3cc3cc(-c4cnc([C@@H]5CCCN5C(=O)[C@@H](NC(=O)OC)C5CCOCC5)[nH]4)ccc32)[nH]1)C(C)C | 8.3 | 4 | 4 | 34 to 20000 | 4 | 0.014 | 0.018 | 3.99 | 22 | 2.61 | 9.9 | 6 | 5 | 1.64 | 7.9 | 240 | 360 | 200 | 32 | 3 | Ratio [34]: < 10; concentration at 24 h [23]: 2 to 1000 nM; EC90 [24]: 5 pM; clearance [25]: 18 mL/min/kg; clearance [26]: 4 mL/min/kg; concentration at 24 h [27]: 11 nM; Ratio [35]: < 10; bioavailability [28]: 11%; Ratio [36]: < 10; EC90 [29]: 8 pM; bioavailability [30]: 3.1%; Ratio [37]: < 10; AUC [31]: 0.14 to 0.29 µM·h; Ratio [38]: < 10; half-life [32]: 252 min; Ratio [39]: < 10; Cmax [33]: 460 nM
